Test results taken from ChEMBL document CHEMBL3244007, “Resolution of antimalarial agents via complex formation with alpha-(2,4,5,7-tetranitro-9-fluorenylideneaminooxy) propionic acid” (J Med Chem, 1978).
Activity calls are given as the source filed them. No cut-off for these calls is given here.

Experiments:
[1] = test system: Plasmodium berghei; assay: Antimalarial activity against Plasmodium berghei infected in mouse assessed as change in mean survival time at 10 mg/kg (reference value: 6.2 +/- 0.5 days); type: functional
[2] = test system: Mus musculus; assay: Toxicity in mouse infected with Plasmodium berghei assessed as mortality at 320 mg/kg after 2 to 5 days; type: organism-based; set-up: dose 320 mg/kg; conditions: in vivo
[3] = test system: Plasmodium berghei; assay: Antimalarial activity against Plasmodium berghei infected in mouse assessed as change in mean survival time at 1.25 mg/kg (reference value: 6.2 +/- 0.5 days); type: functional
[4] = test system: Plasmodium berghei; assay: Antimalarial activity against Plasmodium berghei infected in mouse assessed as change in mean survival time at 20 mg/kg (reference value: 6.2 +/- 0.5 days); type: functional
[5] = test system: Plasmodium berghei; assay: Antimalarial activity against Plasmodium berghei infected in mouse assessed as change in mean survival time at 2.5 mg/kg (reference value: 6.2 +/- 0.5 days); type: functional
[6] = test system: Plasmodium berghei; assay: Antimalarial activity against Plasmodium berghei infected in mouse assessed as change in mean survival time at 5 mg/kg (reference value: 6.2 +/- 0.5 days); type: functional
[7] = test system: Mus musculus; assay: Toxicity in mouse infected with Plasmodium berghei assessed as mortality at 160 mg/kg after 2 to 5 days; type: organism-based; set-up: dose 160 mg/kg; conditions: in vivo
[8] = test system: Mus musculus; assay: Toxicity in mouse infected with Plasmodium berghei assessed as mortality at 640 mg/kg after 2 to 5 days; type: organism-based; set-up: dose 640 mg/kg; conditions: in vivo
[9] = test system: Plasmodium cynomolgi; assay: Antimalarial activity against Plasmodium cynomolgi infected in rhesus monkey assessed as cured animal at 0.5 mg/kg qd for 7 days measured after 105 days in presence of chloroquine; type: functional, organism-based; set-up: dose 0.5 mg/kg
Procedure, shortened: (§1)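 Test compounds were given as phosphate salts, with doses expressed as free base, once daily for 7 days together with chloroquine at 2.5 mg per kg body weight. An animal was scored as cured when thick blood films stayed parasite-negative for 105 days or more after the last dose.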

[10] = test system: Plasmodium cynomolgi; assay: Antimalarial activity against Plasmodium cynomolgi infected in rhesus monkey assessed as cured animal at 0.375 mg/kg qd for 7 days measured after 105 days in presence of chloroquine; type: functional, organism-based; set-up: dose 0.375 mg/kg; procedure, shortened: as §1
[11] = test system: Plasmodium cynomolgi; assay: Antimalarial activity against Plasmodium cynomolgi infected in rhesus monkey assessed as cured animal at 0.75 mg/kg qd for 7 days measured after 105 days in presence of chloroquine; type: functional, organism-based; set-up: dose 0.75 mg/kg; procedure, shortened: as §1
[12] = test system: Plasmodium berghei; assay: Antimalarial activity against Plasmodium berghei infected in mouse assessed as change in mean survival time at 40 mg/kg (reference value: 6.2 +/- 0.5 days); type: functional
[13] = test system: Plasmodium berghei; assay: Antimalarial activity against Plasmodium berghei infected in mouse assessed as change in mean survival time at 160 mg/kg (reference value: 6.2 +/- 0.5 days); type: functional
[14] = test system: Plasmodium berghei; assay: Antimalarial activity against Plasmodium berghei infected in mouse assessed as change in mean survival time at 80 mg/kg (reference value: 6.2 +/- 0.5 days); type: functional
[15] = test system: Plasmodium berghei; assay: Antimalarial activity against Plasmodium berghei infected in mouse assessed as change in mean survival time at 320 mg/kg (reference value: 6.2 +/- 0.5 days); type: functional
[16] = test system: Plasmodium berghei; assay: Antimalarial activity against Plasmodium berghei infected in mouse assessed as change in mean survival time at 640 mg/kg (reference value: 6.2 +/- 0.5 days); type: functional
[17] = test system: Rhesus monkey; assay: Toxicity in rhesus monkey at 0.375 to 0.75 mg/kg; type: organism-based, Macaca mulatta; set-up: dose 0.375-0.75 mg/kg; conditions: in vivo
[18] = test system: Plasmodium cynomolgi; assay: Antimalarial activity against Plasmodium cynomolgi infected in rhesus monkey assessed as relapse time at 0.375 mg/kg qd for 7 days in presence of chloroquine; type: functional
[19] = test system: Plasmodium cynomolgi; assay: Antimalarial activity against Plasmodium cynomolgi infected in rhesus monkey assessed as relapse time at 0.5 mg/kg qd for 7 days in presence of chloroquine; type: functional

| Compound | MST [1] [days] | MST [3] [days] | MST [4] [days] | MST [5] [days] | MST [6] [days] | MST ([12]; 40 mg/kg) [days] | MST ([14]; 80 mg/kg) [days] | other results |
| --- | --- | --- | --- | --- | --- | --- | --- | --- |
| Nc1nc(N)c2c(n1)CCC(S(=O)(=O)c1ccc3ccccc3c1)C2 (single isomer, unassigned; (-)) | 7.1 | 1.3 | 11.3 | 3.1 | 4.9 | – | – | Activity [2]: Toxic; Activity [7]: Toxic; Activity [8]: Toxic |
| COc1cc(NC(C)CCCN)c2ncccc2c1 (racemic) | – | – | – | – | – | – | – | Activity [9]: Active; Activity [10]: inactive; Activity [11]: Active |
| Nc1nc(N)c2c(n1)CCC(S(=O)(=O)c1ccc3ccccc3c1)C2 (single isomer, unassigned; (+)) | – | – | 0.3 | – | – | – | – | MST [12]: 1.7 days; MST [13]: 6.9 days; MST [14]: 4.5 days; MST [15]: 9.1 days |
| CCCCCCCN(CCCCCCC)CC(O)c1cc2ccccc2c2cc(Br)ccc12 (stereo in doubt; (-)-3) | – | – | 0.3 | – | – | 2.1 | 3.9 | MST [16]: 11.1 days; MST ([13]; 160 mg/kg): 5.3 days; MST ([15]; 320 mg/kg): 6.1 days |
| CCCCN(CCCC)CC(O)c1cc(-c2ccc(C(F)(F)F)cc2)nc(-c2ccc(C(F)(F)F)cc2)c1 (single isomer, unassigned; (-)) | 1.3 | – | 3.1 | – | – | 10.5 | 13.1 | MST [13]: 19.9 days |
| COc1cc(NC(C)CCCN)c2ncccc2c1.O=P(O)(O)O.O=P(O)(O)O (stereo in doubt; (+)-5) [PRIMAQUINE PHOSPHATE] | – | – | – | – | – | – | – | Activity [17]: Toxic; Time [18]: 10 days; Time [19]: 28 days |
| CCCCN(CCCC)CCC(O)c1cc2c(Cl)cc(Cl)cc2c2cc(C(F)(F)F)ccc12 (racemic) [HALOFANTRINE] | 14.9 | – | – | – | 9.3 | – | – | – |
| CCCCCCCN(CCCCCCC)CC(O)c1cc2ccccc2c2cc(Br)ccc12 (single isomer, unassigned; (+)) | – | – | 0.5 | – | – | 1.7 | 4.1 | MST [16]: 14.9 days; MST ([13]; 160 mg/kg): 6.7 days; MST ([15]; 320 mg/kg): 9.3 days |
| CCCCN(CCCC)CC(O)c1cc(-c2ccc(C(F)(F)F)cc2)nc(-c2ccc(C(F)(F)F)cc2)c1 (racemic) | 5.5 | – | 8.6 | – | – | – | – | – |
| CCCCN(CCCC)CCC(O)c1cc2c(Cl)cc(Cl)cc2c2cc(C(F)(F)F)ccc12 (stereo in doubt; (-)-8) [HALOFANTRINE] | 5.1 | 0.1 | 8.9 | 0.3 | 1.5 | 12.5 | 13.2 | – |
| CCCCN(CCCC)CC(O)c1cc(-c2ccc(Cl)c(Cl)c2)nc2c(Cl)cc(Cl)cc12 (single isomer, unassigned; (+)) | 6.9 | 0.5 | 10 | 0.5 | 3.5 | 11.8 | – | – |
| Nc1nc(N)c2c(n1)CCC(S(=O)(=O)c1ccc3ccccc3c1)C2 (racemic) | 11.9 | 4.9 | – | 7.5 | 10.7 | – | – | – |
| CCCCN(CCCC)CC(O)c1cc(-c2ccc(C(F)(F)F)cc2)nc(-c2ccc(C(F)(F)F)cc2)c1 (stereo in doubt; (+)-2) | 3.9 | – | 10.7 | – | – | 18.1 | 25.6 | – |
| CCCCCCCN(CCCCCCC)CC(O)c1cc2ccccc2c2cc(Br)ccc12 (racemic) | – | – | 2.9 | – | – | 6.9 | 11.3 | MST ([13]; 160 mg/kg): 15.3 days; MST ([15]; 320 mg/kg): 25.9 days |
| COc1cc(NC(C)CCCN)c2ncccc2c1 (stereo in doubt; (+)-5) | – | – | – | – | – | – | – | Activity [11]: Active |
| CCCCN(CCCC)CCC(O)c1cc2c(Cl)cc(Cl)cc2c2cc(C(F)(F)F)ccc12 (stereo in doubt; (+)-8) [HALOFANTRINE] | 10.3 | 0.5 | 11.1 | 3.1 | 7.5 | 14.5 | 16.9 | – |
| COc1cc(NC(C)CCCN)c2ncccc2c1 (single isomer, unassigned; (-)) | – | – | – | – | – | – | – | Activity [11]: Active |
| COc1cc(NC(C)CCCN)c2ncccc2c1.O=P(O)(O)O.O=P(O)(O)O (single isomer, unassigned; (-)) [PRIMAQUINE PHOSPHATE] | – | – | – | – | – | – | – | Time [18]: 11 days; Time [19]: 16 days |
| CCCCN(CCCC)CC(O)c1cc(-c2ccc(Cl)c(Cl)c2)nc2c(Cl)cc(Cl)cc12 (single isomer, unassigned; (-)) | – | – | 3.8 | – | – | 7.8 | 9 | MST [13]: 12.8 days |
| CCCCN(CCCC)CC(O)c1cc(-c2ccc(Cl)c(Cl)c2)nc2c(Cl)cc(Cl)cc12 (racemic) | 10.7 | 0.3 | 14.9 | 4.1 | 6.1 | 11.9 | 22.9 | – |
